Measurements taken from ChEMBL document CHEMBL2010703, “Synthesis and structure-activity relationship studies of 3-biaryl-8-oxabicyclo[3.2.1]octane-2-carboxylic acid methyl esters” (Bioorg Med Chem, 2012).

What was measured:
Macaca mulatta = species: Macaca mulatta; experiment: Binding affinity to rhesus monkey DAT
In short: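 Monkey striatal tissue; each compound tested 2–5 times. Competition binding used a fixed radioligand concentration against a range of test-drug concentrations.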

Homo sapiens = species: Homo sapiens; experiment: Selectivity ratio of IC50 for human DAT to IC50 for human SERT
[1] = biological target: Sodium-dependent dopamine transporter (Homo sapiens) (UniProt Q01959); experiment: Displacement of [3H]WIN 35,428 from human dopamine active transporter
In short: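 A fixed radioligand concentration was run against a range of test-drug concentrations, and IC50 was read. Racemic compounds. Values are means of two or more independent experiments, each in triplicate.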

Chain of Sodium-dependent dopamine transporter (Homo sapiens) (Q01959 whole entry): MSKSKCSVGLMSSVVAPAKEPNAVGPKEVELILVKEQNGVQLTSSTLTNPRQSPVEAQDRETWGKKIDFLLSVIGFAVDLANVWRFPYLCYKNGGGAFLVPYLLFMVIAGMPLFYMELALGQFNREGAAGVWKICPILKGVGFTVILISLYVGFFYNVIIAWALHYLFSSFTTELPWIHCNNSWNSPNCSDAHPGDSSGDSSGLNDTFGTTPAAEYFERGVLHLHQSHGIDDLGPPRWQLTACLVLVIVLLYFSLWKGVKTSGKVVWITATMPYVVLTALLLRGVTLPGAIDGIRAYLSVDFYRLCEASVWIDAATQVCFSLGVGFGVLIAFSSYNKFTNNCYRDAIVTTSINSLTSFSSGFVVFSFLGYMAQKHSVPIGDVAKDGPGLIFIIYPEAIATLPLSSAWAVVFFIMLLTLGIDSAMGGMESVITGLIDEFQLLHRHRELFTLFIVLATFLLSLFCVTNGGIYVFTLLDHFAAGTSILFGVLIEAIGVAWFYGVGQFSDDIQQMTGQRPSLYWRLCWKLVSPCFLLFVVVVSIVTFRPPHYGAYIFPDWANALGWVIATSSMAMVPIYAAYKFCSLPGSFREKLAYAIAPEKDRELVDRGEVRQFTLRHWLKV

Row | SMILES | Activity (Macaca mulatta) | Ratio IC50 (Homo sapiens) | inhibition [1]
1 | COC(=O)[C@H]1[C@@H](c2ccc(F)cc2)C[C@@H]2CC[C@H]1N2C | 12.9 nM | – | –
2 | COC(=O)[C@H]1C2CCC(C[C@H]1c1cccc(-c3nccs3)c1)O2 (mixture of isomers) | – | 1 | Dose-dependent effect
3 | COC(=O)[C@H]1C2CCC(C[C@H]1c1ccc(-c3ccccc3)o1)O2 (mixture of isomers) | – | < 2 | Dose-dependent effect
4 | COC(=O)[C@H]1C2CCC(C[C@H]1c1cc3ccccc3o1)O2 (mixture of isomers) | – | < 0.04 | Dose-dependent effect
5 | COC(=O)[C@@H]1C2CCC(C[C@@H]1c1ccc(-c3ccco3)cc1)O2 (mixture of isomers) | – | 2 | Dose-dependent effect
6 | COC(=O)[C@H]1C2CCC(C[C@@H]1c1cc3ccccc3[nH]1)O2 (mixture of isomers) | – | 0.4 | Dose-dependent effect
7 | COC(=O)[C@@H]1C2CCC(C[C@@H]1c1ccc(-c3cccn3C)cc1)O2 (mixture of isomers) | – | > 2 | Dose-dependent effect
8 | COC(=O)[C@@H]1C2CCC(C[C@H]1c1cccs1)O2 (mixture of isomers) | – | 1 | Dose-dependent effect
9 | COC(=O)C1=C(c2ccc(-c3ccccc3)s2)CC2CCC1O2 (racemic) | – | 1 | Dose-dependent effect
10 | COC(=O)[C@@H]1C2CCC(C[C@@H]1c1cc3ccccc3[nH]1)O2 (mixture of isomers) | – | 0.2 | Dose-dependent effect
11 | COC(=O)C1=C(c2ccc(-c3ccccc3)n2C)CC2CCC1O2 (racemic) | – | 1 | Dose-dependent effect
12 | COC(=O)[C@@H]1C2CCC(C[C@H]1c1ccc(-c3cccn3C)cc1)O2 (mixture of isomers) | – | > 2.5 | Dose-dependent effect
13 | COC(=O)[C@H]1C2CCC(C[C@H]1c1cc3ccccc3[nH]1)O2 (mixture of isomers) | – | < 0.3 | Dose-dependent effect
14 | COC(=O)[C@H]1C2CCC(C[C@@H]1c1cccs1)O2 (mixture of isomers) | – | 1 | Dose-dependent effect
15 | COC(=O)C1=C(c2cccc(-c3cccn3C)c2)CC2CCC1O2 (racemic) | – | > 14 | Dose-dependent effect
16 | COC(=O)[C@@H]1C2CCC(C[C@H]1c1ccc(-c3cccs3)cc1)O2 (mixture of isomers) | – | 10 | Dose-dependent effect
17 | O=C1C2=C(CC3CCC2O3)c2cc3ccccc3n21 (racemic) | – | 1 | Dose-dependent effect
18 | COC(=O)C1=C(c2cc3ccccc3s2)CC2CCC1O2 (racemic) | – | < 0.004 | Dose-dependent effect
19 | COC(=O)C1=C(c2cccs2)C[C@@H]2CC[C@H]1O2 (racemic) | – | 1 | Dose-dependent effect
20 | COC(=O)[C@@H]1C2CCC(C[C@H]1c1ccc(-c3ccco3)cc1)O2 (mixture of isomers) | – | 4 | Dose-dependent effect
21 | COC(=O)[C@@H]1C2CCC(C[C@H]1c1ccc(-c3nccs3)cc1)O2 (mixture of isomers) | – | > 7 | Dose-dependent effect
22 | COC(=O)C1=C(c2cc3ccccc3o2)CC2CCC1O2 (racemic) | – | < 0.1 | Dose-dependent effect
23 | COC(=O)[C@H]1C2CCC(C[C@@H]1c1cc3ccccc3s1)O2 (mixture of isomers) | – | – | Dose-dependent effect
24 | COC(=O)C1=C(c2ccc(-c3ccccc3)o2)C[C@@H]2CC[C@H]1O2 (racemic) | – | 1 | Dose-dependent effect
25 | COC(=O)C1=C(c2ccco2)C[C@@H]2CC[C@H]1O2 (racemic) | – | 1 | Dose-dependent effect
26 | COC(=O)[C@@H]1C2CCC(C[C@H]1c1cc3ccccc3s1)O2 (mixture of isomers) | – | – | Dose-dependent effect
